Data set [1] can be described thus: Partition coefficient (logP). As to conditions: octanol/water. The format is physicochemical.
Data set [2] has as its target T1, Androgen receptor (Rattus norvegicus) (UniProt P15207).
T1 sequence (whole entry): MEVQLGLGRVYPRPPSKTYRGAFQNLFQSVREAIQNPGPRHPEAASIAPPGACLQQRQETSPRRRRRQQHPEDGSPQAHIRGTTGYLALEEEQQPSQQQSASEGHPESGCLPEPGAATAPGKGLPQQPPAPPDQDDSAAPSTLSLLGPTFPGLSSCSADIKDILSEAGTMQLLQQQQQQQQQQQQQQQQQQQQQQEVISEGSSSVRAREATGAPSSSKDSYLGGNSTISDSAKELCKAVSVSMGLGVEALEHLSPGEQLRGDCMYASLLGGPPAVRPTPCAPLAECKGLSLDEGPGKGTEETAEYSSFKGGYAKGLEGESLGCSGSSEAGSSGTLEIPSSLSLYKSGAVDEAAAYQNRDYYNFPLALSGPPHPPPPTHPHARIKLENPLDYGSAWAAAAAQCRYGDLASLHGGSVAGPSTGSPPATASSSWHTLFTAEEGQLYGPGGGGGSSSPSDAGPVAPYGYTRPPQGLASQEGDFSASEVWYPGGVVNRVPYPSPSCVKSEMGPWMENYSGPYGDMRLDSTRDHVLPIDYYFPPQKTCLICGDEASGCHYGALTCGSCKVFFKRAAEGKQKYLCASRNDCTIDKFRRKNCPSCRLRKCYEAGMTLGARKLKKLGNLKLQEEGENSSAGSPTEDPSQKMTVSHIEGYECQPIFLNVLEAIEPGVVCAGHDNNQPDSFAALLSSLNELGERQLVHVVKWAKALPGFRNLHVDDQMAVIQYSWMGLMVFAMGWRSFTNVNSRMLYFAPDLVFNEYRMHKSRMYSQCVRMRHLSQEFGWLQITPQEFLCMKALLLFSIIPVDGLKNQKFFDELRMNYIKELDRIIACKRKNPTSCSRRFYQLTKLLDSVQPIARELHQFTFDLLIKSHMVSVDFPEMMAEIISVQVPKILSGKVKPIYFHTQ
Kind of data set: In vitro relative binding affinity for rat Androgen receptor.

The target in data set [3] is T1, Androgen receptor (Rattus norvegicus). Put plainly: In vitro relative binding affinity for rat androgen receptor.
For data set [4] the target is unchanged. Kind of data set: Anti-androgenic activity in vivo on groups of five rats treated with seven daily oral doses of testosterone propionate at 200 ug/kg. The class given is functional, organism-based. Particulars: in the assay text read “seven daily subcutaneous doses” for “seven daily oral doses”. Put shortly: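 Male rats, five per group, castrated at 24 days of age, then given testosterone propionate 200 µg/kg subcutaneously daily for seven days. Antiandrogen was given orally, daily, over the same seven days. Rats were killed 24 h after the last dose and seminal vesicles weighed. Percent inhibition of testosterone-stimulated weight was taken against a running castrate control, and ED50 was read from the dose-response curve.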

Data set [5] has the same target. Put plainly: Inhibition of anti-androgenic activity in vivo on groups of five rats treated with seven daily subcutaneous doses of testosterone propionate at 200 ug/kg.

Turning to `CC(C(=O)Nc1ccc([N+](=O)[O-])c(C(F)(F)F)c1)C(F)(F)F` (configuration not stated), the logP in data set [1] stood at 3.71. In data set [2], `CC(O)(/C=C/c1ccc(Cl)c(Cl)c1)C(F)(F)F` (configuration not stated) returned a relative binding affinity (RBA) of under 0.2.

In data set [1], `CC(C)(O)C(=O)Nc1ccc(Cl)cc1` displayed a logP of 2. For `CC(C)(O)C(=O)Nc1ccc([N+](=O)[O-])c(C(F)(F)F)c1` [HYDROXYFLUTAMIDE], in data set [3], the relative binding affinity (RBA) amounted to 2.1. The compound further showed a logP in data set [1] of 2.7. Compound `N#CCC(O)(/C=C/c1ccc(Cl)c(Cl)c1)C(F)(F)F` (configuration not stated) gave an ED50 in data set [4] of 2.5 mg/kg. The compound further showed a relative binding affinity (RBA) in data set [3] of 3.6. In data set [1], `CC(C)C(=O)Nc1ccc([N+](=O)[O-])c(C(F)(F)F)c1` [FLUTAMIDE] came in with a logP of 3.35. Turning to `OC(/C=C/c1ccc(Cl)c(Cl)c1)(CCl)C(F)(F)F` (configuration not stated), the ED50 in data set [4] was 2 mg/kg. For the same compound, in data set [3], the relative binding affinity (RBA) amounted to 1.8.

For the compound `CC(O)(C(=O)Nc1ccc([N+](=O)[O-])c(C(F)(F)F)c1)C(F)F` (configuration not stated), the logP in data set [1] turned out to be 3.76.

`CN(C(=O)C(C)(C)O)c1ccc([N+](=O)[O-])c(C(F)(F)F)c1`: the logP in data set [1] stood at 3.06. `NC(=O)CC(O)(/C=C/c1ccc(Cl)c(Cl)c1)C(F)(F)F` (configuration not stated): it took a dose of 2.5 mg/kg to reach the 50% effect level in data set [4] (ED50). In data set [3], the relative binding affinity (RBA) came out at 0.5.

On to `CC(C)(O)C(=O)Nc1ccc([N+](=O)[O-])cc1`, for which, in data set [1], the logP was 1.61. Compound `CC(O)(CF)C(=O)Nc1ccc([N+](=O)[O-])c(C(F)(F)F)c1` (configuration not stated) displayed a logP in data set [1] of 3.5. In data set [2], the relative binding affinity (RBA) stood at 5.9.

Regarding `CC(=O)C(O)(/C=C/c1ccc(Cl)c(Cl)c1)C(F)(F)F` (configuration not stated), in data set [3], the relative binding affinity (RBA) stood at 0.4. `Cc1c(C(C)(O)C(F)(F)F)[nH]c2ccccc12` (configuration not stated) showed an inhibition in data set [5] of 33%. The same compound gave a relative binding affinity (RBA) in data set [3] of 6.7. The compound `OC(/C=C/c1ccc(Cl)c(Cl)c1)(C(F)(F)F)C(F)(F)F` had a relative binding affinity (RBA) in data set [3] of under 0.2.

`CC(O)(C(=O)Nc1ccc([N+](=O)[O-])c(C(F)(F)F)c1)C(F)(F)F` (configuration not stated): the logP in data set [1] amounted to 3.21.

For the origin of these results see ChEMBL document CHEMBL1125748, “Non-steroidal antiandrogens. Design of novel compounds based on an infrared study of the dominant conformation and hydrogen-bonding properties of a series of anilide antiandrogens” (J Med Chem, 1991).
